Source: ChEMBL document CHEMBL1145325, “p38 MAP kinase inhibitors. Part 3: SAR on 3,4-dihydropyrimido[4,5-d]pyrimidin-2-ones and 3,4-dihydropyrido[4,3-d]pyrimidin-2-ones” (Bioorg Med Chem Lett, 2006)

Key:
[1] = molecular target: Mitogen-activated protein kinase 14 (Homo sapiens, UniProt Q16539); test: Inhibition of p38alpha
THP-1 [2] = test: Inhibition of LPS-stimulated TNFalpha release in human THP1 cells; assay type: functional, cell-based
Procedure, shortened: (§1)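 THP-1 cells at 2.5 · 10⁶/mL suspended in a PBS-based medium. Compound added in DMSO, then LPS. Incubated 4 h at 37 °C under CO₂. TNF-α in the supernatant measured by sandwich ELISA, with anti-human TNF-α as the capture antibody.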

Homo sapiens [3] = species: Homo sapiens; test: Inhibition of LPS-stimulated TNFalpha release in human whole blood; assay type: functional, organism-based
[4] = molecular target: Voltage-gated L-type calcium channel (Homo sapiens, UniProt Q13936+Q13698+Q01668+O60840); test: Binding affinity to DLZ binding site of calcium channel; assay type: protein assay
[5] = molecular target: Voltage-gated inwardly rectifying potassium channel KCNH2 (Homo sapiens, UniProt Q12809); test: Binding affinity to iKr potassium channel
Homo sapiens [6] = species: Homo sapiens; test: Inhibition of LPS-stimulated TNFalpha release in human whole blood upto 15 uM; assay type: functional, organism-based
[7] = Oral bioavailability in rat; assay type: ADME, organism-based; settings: in vivo
[8] = Half life in rat; assay type: ADME, organism-based; settings: in vivo
THP-1 [9] = test: Inhibition of LPS-stimulated TNFalpha release in human THP1 cells upto 15 uM; assay type: functional, cell-based; procedure, shortened: as §1

Voltage-gated inwardly rectifying potassium channel KCNH2, sequence (Q12809 whole entry): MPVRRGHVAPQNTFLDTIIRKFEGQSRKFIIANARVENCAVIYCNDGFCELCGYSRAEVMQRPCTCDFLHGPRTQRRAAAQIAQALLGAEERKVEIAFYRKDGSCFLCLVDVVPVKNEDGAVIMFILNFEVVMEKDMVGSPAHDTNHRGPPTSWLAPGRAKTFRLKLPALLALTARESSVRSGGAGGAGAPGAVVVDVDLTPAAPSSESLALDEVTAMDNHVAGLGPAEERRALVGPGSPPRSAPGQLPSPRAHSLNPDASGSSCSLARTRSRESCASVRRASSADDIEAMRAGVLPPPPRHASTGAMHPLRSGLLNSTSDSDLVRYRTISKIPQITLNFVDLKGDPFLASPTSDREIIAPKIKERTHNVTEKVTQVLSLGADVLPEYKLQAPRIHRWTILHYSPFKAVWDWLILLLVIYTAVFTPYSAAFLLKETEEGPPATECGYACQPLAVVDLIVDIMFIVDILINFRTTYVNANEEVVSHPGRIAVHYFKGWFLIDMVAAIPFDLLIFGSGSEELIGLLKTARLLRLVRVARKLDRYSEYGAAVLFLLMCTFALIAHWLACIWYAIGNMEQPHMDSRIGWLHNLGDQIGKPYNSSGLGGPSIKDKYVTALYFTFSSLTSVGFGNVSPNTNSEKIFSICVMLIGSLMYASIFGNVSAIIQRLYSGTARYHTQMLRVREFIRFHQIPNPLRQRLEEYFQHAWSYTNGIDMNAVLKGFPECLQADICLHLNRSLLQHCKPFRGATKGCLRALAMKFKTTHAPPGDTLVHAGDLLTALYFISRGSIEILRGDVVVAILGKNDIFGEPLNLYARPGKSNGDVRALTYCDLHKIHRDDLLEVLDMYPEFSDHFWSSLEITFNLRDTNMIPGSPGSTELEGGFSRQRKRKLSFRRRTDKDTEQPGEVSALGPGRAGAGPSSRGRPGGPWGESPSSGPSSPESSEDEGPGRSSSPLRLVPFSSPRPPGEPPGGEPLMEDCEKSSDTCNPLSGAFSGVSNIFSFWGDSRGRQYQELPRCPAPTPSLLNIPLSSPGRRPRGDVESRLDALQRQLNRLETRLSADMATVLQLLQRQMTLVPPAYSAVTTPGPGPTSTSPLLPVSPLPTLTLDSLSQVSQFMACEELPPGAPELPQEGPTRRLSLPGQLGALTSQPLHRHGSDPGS
Mitogen-activated protein kinase 14, sequence (Q16539 whole entry): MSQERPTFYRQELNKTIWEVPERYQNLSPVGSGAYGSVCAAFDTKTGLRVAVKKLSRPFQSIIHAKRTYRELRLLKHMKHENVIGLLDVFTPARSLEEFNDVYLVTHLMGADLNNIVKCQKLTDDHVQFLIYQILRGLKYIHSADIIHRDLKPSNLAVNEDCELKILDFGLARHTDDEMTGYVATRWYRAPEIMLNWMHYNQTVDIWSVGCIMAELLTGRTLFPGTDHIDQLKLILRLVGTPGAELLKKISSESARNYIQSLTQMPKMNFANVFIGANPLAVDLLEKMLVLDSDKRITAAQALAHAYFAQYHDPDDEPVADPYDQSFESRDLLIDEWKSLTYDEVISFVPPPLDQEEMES

Compound CC1(C)CC(Nc2nc(-c3ccccc3Cl)c3c(n2)N(c2c(Cl)cccc2Cl)C(=O)NC3)CC(C)(C)N1 has an IC50 [1] of 0.7 nM, an IC50 (THP-1 [2]) of 2.6 nM and an IC50 (Homo sapiens [3]) of 38 nM. For the same compound, the Activity [4] was 1.2 µM and the Activity [5] was 4.5 µM.

With O=C1NCc2c(-c3ccccc3Cl)cc(O)cc2N1c1c(Cl)cccc1Cl the IC50 [1] was 2 nM.

C[C@@H]1CN(c2nc(-c3ccc(Cl)cc3Cl)c3c(n2)N(c2c(Cl)cccc2Cl)C(=O)NC3)C[C@H](C)O1 gave an IC50 [1] of 2 nM, an IC50 (THP-1 [2]) of 500 nM and an Activity [4] of 6 µM. The Activity [5] was 5 µM and the IC50 (Homo sapiens [6]) was “Not Active”.

With CN(C)CCOc1nc(-c2ccccc2Cl)c2c(n1)N(c1c(Cl)cccc1Cl)C(=O)NC2 the IC50 [1] was 4.2 nM, the IC50 (THP-1 [2]) was 21 nM and the IC50 (Homo sapiens [3]) was 250 nM. For the same compound, the Activity [4] was 8.8 µM and the Activity [5] was 10 µM.

CN(C)CCN1CCN(c2nc(-c3ccccc3Cl)c3c(n2)N(c2c(Cl)cccc2Cl)C(=O)NC3)CC1 showed an IC50 [1] of 0.5 nM, an IC50 (THP-1 [2]) of 2.3 nM and an IC50 (Homo sapiens [3]) of 100 nM. For the same compound, the Activity [4] was 1.7 µM and the Activity [5] was 3.8 µM.

In the case of O=C1NCc2c(-c3ccccc3Cl)nc(NC3CN4CCC3CC4)nc2N1c1c(Cl)cccc1Cl (stereo not drawn), the IC50 [1] is reported as 1.2 nM, the IC50 (THP-1 [2]) is reported as 34 nM and the IC50 (Homo sapiens [3]) is reported as 360 nM. It also gave an Activity [4] of 1.3 µM and an Activity [5] of 5.8 µM.

CC(C)N1CCC(c2cc(-c3ccc(F)cc3F)c3c(c2)N(c2c(Cl)cccc2Cl)C(=O)NC3)CC1 showed an IC50 [1] of 0.2 nM and an IC50 (Homo sapiens [3]) of 20 nM.

Work on CC(C)N1CCC(c2cc3c(c(-c4ccccc4Cl)n2)CNC(=O)N3c2c(Cl)cccc2Cl)CC1 yielded a bioavailability [7] of 18% and a half-life [8] of 2.1 h.

With CSc1nc(-c2ccccc2Cl)c2c(n1)N(c1c(Cl)cccc1Cl)C(=O)NC2 the IC50 [1] was 10 nM, the IC50 (THP-1 [2]) was 700 nM and the Activity [4] was 6 µM. The IC50 (Homo sapiens [6]) was “Not Active”.

With CN1C2CCC1CC(Nc1nc(-c3ccccc3Cl)c3c(n1)N(c1c(Cl)cccc1Cl)C(=O)NC3)C2 (stereo not drawn) the IC50 [1] was 0.5 nM, the IC50 (THP-1 [2]) was 2.6 nM and the IC50 (Homo sapiens [3]) was 17 nM. It also gave an Activity [4] of 2.2 µM and an Activity [5] of 8.9 µM.

With Nc1nc(-c2ccccc2Cl)c2c(n1)N(c1c(Cl)cccc1Cl)C(=O)NC2 the IC50 [1] was 5.3 nM, the IC50 (THP-1 [2]) was 81 nM and the IC50 (Homo sapiens [3]) was 2000 nM. The Activity [4] was 9.2 µM, the bioavailability [7] was 100% and the half-life [8] was 1.1 h.

For CS(=O)(=O)c1nc(-c2ccccc2Cl)c2c(n1)N(c1c(Cl)cccc1Cl)C(=O)NC2, the IC50 [1] was 4.2 nM, the IC50 (THP-1 [2]) was 500 nM and the Activity [4] was > 10 µM. For the same compound, the Activity [5] was 9 µM and the IC50 (Homo sapiens [6]) was “Not Active”.

CN(C)CCN1CCN(c2nc(-c3ccc(Cl)cc3Cl)c3c(n2)N(c2c(Cl)cccc2Cl)C(=O)NC3)CC1 gave an IC50 [1] of 1 nM, an IC50 (THP-1 [2]) of 22 nM and an IC50 (Homo sapiens [3]) of 42 nM. It also gave an Activity [4] of 0.22 µM and a bioavailability [7] of 3%.

Work on CN(C)CCNc1nc(-c2ccc(Cl)cc2Cl)c2c(n1)N(c1c(Cl)cccc1Cl)C(=O)NC2 yielded an IC50 [1] of 5.6 nM, an IC50 (THP-1 [2]) of 20 nM and an IC50 (Homo sapiens [3]) of 32 nM. For the same compound, the Activity [4] was 1 µM and the Activity [5] was 0.5 µM.

COCCNc1nc(-c2ccc(Cl)cc2Cl)c2c(n1)N(c1c(Cl)cccc1Cl)C(=O)NC2 gave an IC50 [1] of 2 nM, an IC50 (THP-1 [2]) of 97 nM and an IC50 (Homo sapiens [3]) of 270 nM. For the same compound, the Activity [4] was > 10 µM and the Activity [5] was 3 µM.

O=C1NCc2c(-c3ccccc3Cl)nc(O)nc2N1c1c(Cl)cccc1Cl gave an IC50 [1] of 4 nM, an IC50 (THP-1 [2]) of 170 nM and an Activity [4] of 7 µM. The Activity [5] was 4.6 µM and the IC50 (Homo sapiens [6]) was “Not Active”.

Compound CC(C)Nc1nc(-c2ccccc2Cl)c2c(n1)N(c1c(Cl)cccc1Cl)C(=O)NC2 has an IC50 [1] of 1.1 nM, an IC50 (THP-1 [2]) of 38 nM and an Activity [4] of 10 µM. The Activity [5] was 4.5 µM and the IC50 (Homo sapiens [6]) was “Not Active”.

O=C1NCc2c(-c3ccccc3Cl)nc(N3CCc4[nH]ncc4C3)nc2N1c1c(Cl)cccc1Cl showed an IC50 [1] of 1.9 nM, an IC50 (THP-1 [2]) of 28 nM and an IC50 (Homo sapiens [3]) of 500 nM. The Activity [4] was > 30 µM and the Activity [5] was 10 µM.

CC(C)(C)CNc1nc(-c2ccccc2Cl)c2c(n1)N(c1c(Cl)cccc1Cl)C(=O)NC2 gave an IC50 [1] of 0.8 nM, an IC50 (THP-1 [2]) of 21 nM and an IC50 (Homo sapiens [3]) of 1000 nM. For the same compound, the Activity [4] was > 30 µM and the Activity [5] was 10 µM.

In the case of O=C1NCc2c(-c3ccccc3Cl)nc(NN3CCOCC3)nc2N1c1c(Cl)cccc1Cl, the IC50 [1] is reported as 4 nM, the IC50 (THP-1 [2]) is reported as 99 nM and the IC50 (Homo sapiens [3]) is reported as 1000 nM. For the same compound, the Activity [4] was 7 µM and the Activity [5] was 6.9 µM.

For O=C1NCc2c(-c3ccc(F)cc3F)cc(C3CCNCC3)cc2N1c1c(Cl)cccc1Cl, the IC50 (Homo sapiens [3]) was 10 nM.

With CC(C)N1CCC(Nc2nc(-c3ccccc3Cl)c3c(n2)N(c2c(Cl)cccc2Cl)C(=O)NC3)CC1 the IC50 [1] was 0.6 nM, the IC50 (THP-1 [2]) was 1 nM and the IC50 (Homo sapiens [3]) was 15 nM. For the same compound, the Activity [4] was 3.3 µM, the Activity [5] was 6.4 µM and the bioavailability [7] was 24%. The half-life [8] was 2 h.

Compound O=C1NCc2c(-c3ccccc3Cl)nc(N3CCOCC3)nc2N1c1c(Cl)cccc1Cl has an IC50 [1] of 2 nM, an IC50 (THP-1 [2]) of 500 nM and an Activity [4] of 6 µM. For the same compound, the IC50 (Homo sapiens [6]) was “Not Active”.

Work on CC(C)N1CCN(c2nc(-c3ccc(Cl)cc3Cl)c3c(n2)N(c2c(Cl)cccc2Cl)C(=O)NC3)CC1 yielded an IC50 [1] of 20 nM, an IC50 (THP-1 [2]) of 330 nM and an IC50 (Homo sapiens [3]) of 1940 nM. For the same compound, the Activity [4] was 0.7 µM and the Activity [5] was 0.2 µM.

Nc1cc(-c2ccccc2Cl)c2c(c1)N(c1c(Cl)cccc1Cl)C(=O)NC2 gave an IC50 [1] of 6 nM.

CNc1nc(-c2ccccc2Cl)c2c(n1)N(c1c(Cl)cccc1Cl)C(=O)NC2 showed an IC50 [1] of 2 nM, an IC50 (THP-1 [2]) of 22 nM and an IC50 (Homo sapiens [3]) of 850 nM. It also gave an Activity [4] of 10 µM and an Activity [5] of 6.4 µM.

For CN(C)c1nc(-c2ccccc2Cl)c2c(n1)N(c1c(Cl)cccc1Cl)C(=O)NC2, the IC50 [1] was 3 nM, the Activity [4] was > 10 µM and the Activity [5] was 6 µM. For the same compound, the IC50 (THP-1 [9]) was “Not Active” and the IC50 (Homo sapiens [6]) was “Not Active”.
